Columns and labels:
[1] = test system: obese or overweight subjects; test: Clinical study: fasting lipoprotein and glycemic control parameters; assay type: in vivo, human; settings: enrollment to week 16, evaluable population, mean ± s.e., SEM
Summary of the method: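 Fasting glucose, insulin, lipids and HOMA-IR were taken as change from enrollment to week 16 after the 4-week amylin analogue lead-in with a 40% caloric-deficit diet. This was followed by randomized s.c. b.i.d. leptin analogue, amylin analogue, or both, and advice to keep a 20% caloric deficit. Evaluable subjects had completed week 16; values are mean ± s.e.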

[2] = test system: obese or overweight subjects; assay type: in vivo, human
[3] = test system: nonleptin-deficient obesity; settings: doses up to twofold those used in this study; and data on file, Amylin Pharmaceuticals, Inc.; cited from earlier work
[4] = assay type: in vivo, human; settings: week 16; metreleptin 5 mg b.i.d. s.c.
Summary of the method: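 Predose plasma leptin was measured at week 16 and expressed relative to enrollment concentration. Subjects received a leptin analogue at 5mg b.i.d. s.c., alone or with an amylin analogue at 360 μg b.i.d., each injected separately 15 min before morning and evening meals. Analysis covered the evaluable population; values are mean ± s.e.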

[5] = test system: obese or overweight subjects; test: Clinical study: treatment-emergent adverse events, tolerability and withdrawals
[6] = evaluable population, LS mean ± s.e., SEM
[7] = ITT population, lead-in and postrandomization periods

Metreleptin: recombinant methyl-human leptin (metreleptin)
Change in HOMA-IR [1]: −0.10 ± 0.29
Change in insulin ([1]; fasting serum): −0.6 ± 1.1 μIU/ml
Change in HDL ([1]; fasting): 1.7 ± 1.5 mg/dL
Change in LDL ([1]; fasting): 1.1 ± 5.1 mg/dL
Change in blood glucose ([1]; fasting): 0.7 ± 1.7 mg/dL
Change in total cholesterol ([1]; fasting): 2.7 ± 5.8 mg/dL
Change in triglycerides ([1]; fasting): 5.7 ± 13.5 mg/dL
Overall rate of weight change ([2]; day 1 to week 20, evaluable population, LS mean ± s.e., SEM): −0.16 ± 0.06 kg/week
Rate of weight change, Day 1 to week 12 [2, 6]: −0.23 ± 0.06 kg/week
Rate of weight change, Week 12 to week 20 [2, 6]: −0.02 ± 0.08 kg/week
Weight loss, percent of initial body weight over 24 weeks ([2]; evaluable, rounded figures of the discussion): ~ 8%
Weight loss in previous monotherapy trials [3]: failed to show significant weight loss
Increase of predose leptin concentrations over enrollment concentrations [4]: 13- to 16 fold
Back pain [5, 7]: 0 (0.0) n (%)
Constipation [5, 7]: 1 (3.7) n (%)
Diarrhea [5, 7]: 0 (0.0) n (%)
Headache [5, 7]: 2 (7.4) n (%)
Hypersensitivity [5, 7]: 2 (7.4) n (%)
Influenza [5, 7]: 1 (3.7) n (%)
Injection site adverse events [5, 7]: 18 (66.7) n (%)
Nasopharyngitis [5, 7]: 2 (7.4) n (%)
Nausea [5, 7]: 7 (25.9) n (%)
Streptococcal pharyngitis [5, 7]: 0 (0.0) n (%)
Vomiting [5, 7]: 2 (7.4) n (%)
Withdrew during randomized treatment, reason: Adverse event ([5]; through week 20, randomized/ITT population): 3 (11) n (%)

Reference: publication PMC2754219 (Obesity (Silver Spring, Md.), 2009)
